Shown are actives, neighbours in structure and some others; about 4.9% of the full set was active somewhere.
NPY-Y2 antag – NPY-Y2 (human) receptor antagonism; P49146; NPY-Y2 expressing cells, antagonist mode; inhibition, % at 2.7 µM; 140,000 compounds, 0.99% hits; in the data active means inhibition above about 17%
WT yeast gro inh – growth inhibition of WT yeast, mitochondrial fusion screen; mitochondrial fusion phenotypic screen, WT strain; inhibition, % at 10 µM; 190,000 compounds, 2.1% hits; in the data active means inhibition above about 58%; tested in S. cerevisiae
RAM network inh – blocks the yeast RAM network | S. cerevisiae dse1pr::URA3 reporter, 5-FOA growth OD615, 2 d; analog-sensitive cbk1-as2 kinase mutant strain | 190,000 compounds, 1.8% hits | AID 868 | inhibition, % at 50 µM;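 active means inhibition above a set limit, 3 SD over mean compound inhibition, cut at about 8.4% in these data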;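 further: inhibition rescues growth on 5-FOA so higher OD means more RAM inhibition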
NPY-Y1 antag – NPY-Y1 (human) receptor antagonism. P25929. HEK293-CNG Y1 cells, membrane potential fluorescence; NPY at EC95, then isoproterenol. inhibition, % at 3.6 µM. 200,000 compounds, 1% hits;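 active means inhibition above the campaign mean inhibition of all tested compounds plus 3 SD, cut at about 20% in these data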
Target sequence (P25929 whole entry, looked up): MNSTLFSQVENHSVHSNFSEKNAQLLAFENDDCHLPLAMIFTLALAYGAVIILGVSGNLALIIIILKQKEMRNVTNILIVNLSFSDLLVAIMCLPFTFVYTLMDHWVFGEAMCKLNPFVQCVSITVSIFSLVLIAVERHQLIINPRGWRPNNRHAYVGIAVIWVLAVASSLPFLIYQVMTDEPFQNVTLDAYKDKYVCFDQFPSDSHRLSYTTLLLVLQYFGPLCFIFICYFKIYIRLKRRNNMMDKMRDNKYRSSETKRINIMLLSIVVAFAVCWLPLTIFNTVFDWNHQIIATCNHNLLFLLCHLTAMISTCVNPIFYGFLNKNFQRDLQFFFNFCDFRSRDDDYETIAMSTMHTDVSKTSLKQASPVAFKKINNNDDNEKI
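System: HEK293 cells with Y1 receptor plus CNG channel / Probe or stimulus: NPY 25 nM then isoproterenol 1 µM plus Ro 20-1724 25 µM / Compound: one concentration, 3.6 µM, in 0.4% DMSO / Schedule: compound incubation 1 h at room temperature, readout 45 min post-stimulation / Measured by: membrane potential fluorescence / Read-out: % inhibition of NPY effect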
NPY-Y2 PAM-ag – potentiates or activates human NPY-Y2 receptor. P49146. 220,000 compounds, 0.45% hits. cells expressing NPY-Y2, potentiator/agonist read-out. AID 1359. activation, % at 3.6 µM; in the data active means activation above about 27%;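 further: cells stimulated with NPY near EC25 plus isoproterenol at EC100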
NPY-Y1 PAM-ag – human NPY-Y1 potentiation or agonism, primary screen; P25929; NPY-Y1 expressing cells, potentiator/agonist activation; activation, % at 3.6 µM; 220,000 compounds, 0.37% hits; in the data active means activation above about 33%, passing the limit was not always enough;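 further: cells stimulated with NPY at EC10 then isoproterenol at EC100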
Hits are given with their value; 0 = inactive; - = not tested or not shown.

SMILES	NPY-Y2 antag	WT yeast gro inh	RAM network inh	NPY-Y1 antag	NPY-Y2 PAM-ag	NPY-Y1 PAM-ag
Cn1c(=NC(=O)c2ccc(S(=O)(=O)N3CCCc4ccccc43)cc2)sc2cc(S(C)(=O)=O)ccc21	0	0	10	0	0	0
CC(C)CCNC(=O)C1CC(=O)N(C2CCCC2)C1 (configuration not stated)	0	0	0	0	0	0
CC(NC(=O)c1cc(-c2ccc3c(c2)OCO3)nc2ccccc12)C(C)(C)C (configuration not stated)	151	0	0	147	0	0
COC(=O)CSc1nnc(-c2ccc(S(=O)(=O)NCc3cccs3)cc2)o1	0	0	0	0	84	101
Cc1c(NC(=O)c2nn3c(C(F)(F)F)cc(-c4ccccc4)nc3c2Br)c(=O)n(-c2ccccc2)n1C	0	0	8.6	0	0	0
CC(C)Oc1cccc(C(=O)C2CCCN(Cc3cnn(C(C)C)c3)C2)c1 (configuration not stated)	-	0	0	0	0	0
FC(F)(F)c1cc(Sc2ccccc2)nc(-c2ccccn2)n1	0	65	0	0	0	0
O=C(NC(N1CCCC1)C(Cl)(Cl)Cl)c1ccccc1 (configuration not stated)	0	0	0	0	0	0
O=C(CSc1nnc(-c2ccc(Cl)cc2)n1Cc1ccco1)Nc1ccc2c(c1)OCCO2	0	0	0	0	0	0
O=C(O)c1cccc(CSc2nnc(-c3ccco3)o2)c1	0	0	0	0	0	0
CCCCOc1c(Br)cc(/C=N/O)cc1OCC	0	69	0	0	0	0
Cc1ccc(Sc2c(O)c3ccccc3n(C)c2=O)cc1	0	0	0	0	0	0
CCc1ccc(OCC2c3cc(OC)c(OC)cc3CCN2C(=S)NC)cc1 (configuration not stated)	-	75	0	0	0	0
Cc1ccc2nc(-c3ccccn3)c(NC3CCCC3)n2c1	-	74	0	0	0	0
c1ccc(-c2ccc(C3=Nn4c(nnc4-c4cc(-c5ccccc5)n[nH]4)SC3)cc2)cc1	0	0	0	0	0	0
Cc1cc(SCC(=O)Nc2ccccc2)n2ncc(-c3ccccc3)c2n1	-	-	-	-	0	0
N#Cc1c(N)oc(-c2ccccc2)c1-c1ccccc1	0	0	0	0	0	0
CC(C)(C)c1ccccc1NC(=S)NCc1ccccc1	0	62.6	0	0	0	0
CN(CCO)c1cc(N2CCCCC2)c2nonc2c1[N+](=O)[O-]	-	0	0	0	0	0
CCCN(CCC)C(=S)NC(=O)c1ccc(-c2ccccc2)cc1	0	68	0	0	0	0
COc1ccc(N2CCN(C(=O)COc3ccccc3)CC2)cc1	0	0	0	0	0	0
COc1cccc(CN(C)C(=O)c2cc(COc3ccc4ncccc4c3)on2)c1	-	0	0	21	0	0
CCOC(=O)C1CCC(CN(Cc2ccccc2)S(=O)(=O)c2ccc([N+](=O)[O-])cc2)CC1 (configuration not stated)	0	71.5	0	0	0	0
COc1ccc(-c2cc(C(F)(F)F)nc(SCCC(=O)Nc3cc(C)on3)n2)cc1	0	0	0	0	0	0
CCOc1ccc(C(=O)NC(=S)N(Cc2ccccc2)Cc2ccccc2)cc1	0	0	8.6	0	0	0
SMILES	NPY-Y2 antag	WT yeast gro inh	RAM network inh	NPY-Y1 antag	NPY-Y2 PAM-ag	NPY-Y1 PAM-ag
COc1ccc(NS(=O)(=O)c2cc(NC(=O)CNC(=O)c3ccc(C)s3)ccc2Cl)cc1	0	0	10	0	0	0
CC1CCC(NC(=O)CN2CCC(n3nnc4cc(F)ccc43)CC2)CC1 (configuration not stated)	0	0	0	0	0	0
CCN(CC)S(=O)(=O)c1ccc(/C=C/C(=O)Nc2ccc(F)cc2F)cc1	0	0	0	0	0	0
O=C(c1sc2cc(F)ccc2c1Cl)N1CCN(c2ccccc2)CC1	0	65	0	0	0	0
O=C(N/N=C/c1ccc(-c2ccc(Br)cc2)o1)c1ccc2c(c1)OCO2	-	0	0	21	0	0
Cc1nc2ccccc2c2oc(C(=O)Nc3ccc(C(C)C)cc3)cc12	-	61.3	0	0	0	0
Cn1c(N/N=C/c2cc3ccccc3nc2Cl)nc2ccccc21	0	69	0	0	0	0
COc1ccccc1C(=O)COC(=O)c1ccccc1OCC(=O)Nc1ccc(SC(F)F)cc1	0	0	9.2	0	0	0
Cc1ccc(NC(=O)COC(=O)c2ccc([N+](=O)[O-])s2)c(C)c1	0	0	0	0	0	0
Brc1cccc(/C=N/Nc2nc(N3CCCCC3)nc(N3CCCCC3)n2)c1	-	0	0	0	0	0
CCn1c(SCC(=O)N/N=C/c2ccccc2OCC(=O)O)nnc1-c1ccc(OC)cc1	-	0	0	0	0	0
CCOC(=O)C1C(=O)C=C(c2ccc(Br)cc2)CC1c1ccco1 (configuration not stated)	0	62.4	0	0	0	0
COC(=O)Cn1c(=N)n(CCN2CCCCC2)c2ccccc21	0	0	0	0	0	0
COc1ccc2c(c1)/C(=N/OC(=O)c1cccs1)CCC2	-	70.8	0	0	0	0
NCCCC[C@@H]1NC(=O)c2cc([N+](=O)[O-])cc(F)c2NCCCC[C@@H](C(N)=O)NC(=O)CNC1=O	0	0	0	0	0	0
CCOC(=O)CCCCC(=O)c1[nH]c(=O)[nH]c1CSc1nc(C)cc(=O)[nH]1	0	0	0	0	0	0
OC(COc1ccccc1)CN1CCN(Cc2ccc3c(c2)OCO3)CC1 (configuration not stated)	-	0	0	0	0	0
COC(=O)c1ccccc1NC(=S)N(Cc1ccc2c(c1)OCO2)Cc1cc2cc(OC)ccc2[nH]c1=O	0	0	8.5	0	0	0
Cc1nc(N2CCCCC2)sc1C(=O)c1ccc(Cl)c([N+](=O)[O-])c1	-	0	0	0	47	48
Cc1cc(C)n(CC(O)COCc2ccccc2)n1 (configuration not stated)	0	0	0	0	0	0
CCOC(=O)C1=C(C)NC(=O)NC1c1ccc(-c2ccc(Cl)cc2)o1 (configuration not stated)	-	0	0	0	0	0
O=C(c1ccc2c(=O)n(C3CCCC3)c(=S)[nH]c2c1)N1CCCCCC1	-	96	0	0	0	0
CCOC(=O)c1ccc(CN(Cc2ccc(C)cc2)S(=O)(=O)c2cccc([N+](=O)[O-])c2)cc1	0	0	10.5	0	0	0
Cc1ccc(NCC(=O)N/N=C/c2cc3ccccc3nc2Cl)cc1	0	68	0	0	0	0
Cc1ccc(-n2nc3c(c2NC(=O)c2ccc4c(c2)OCO4)CS(=O)C3)cc1 (configuration not stated)	0	0	0	0	0	0
CCCCCCC1CC(CC(=O)Nc2ccc([N+](=O)[O-])cc2)C(=O)O1 (configuration not stated)	0	0	0	0	0	0
O=S(=O)(c1ccc(F)cc1)N1CCN=C1SCc1cccnc1	-	0	0	0	0	0
COc1ccc(-n2cc(-c3ccc(Br)cc3)[nH]c2=S)cc1	-	0	9.6	0	0	0
N#CCCN(Cc1cccnc1)C(=O)Nc1ccc(Cl)c(Cl)c1	0	0	0	0	0	0
Cc1ccc(S(=O)(=O)N2CCC(=O)N(C(COC(=O)Nc3ccccc3)Cc3ccccc3)CC2)cc1 (configuration not stated)	0	0	0	0	0	0

Bioassay records (PubChem)
